Assay outcomes from PubChem BioAssay.
Lmaj promast = inhibitors of Leishmania major promastigote growth; inhibition, % at 10 µM; AID 1063; 9% of 200,000 active; Leishmania major promastigotes, resazurin fluorescence viability; in the data active = inhibition above about 50%;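 also: promastigotes grown with compound for 44 hours at 28 °C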
Diaphorase inh = inhibits diaphorase or chemically oxidizes, flagging diaphorase assay artifacts; AID 1217; 0.69% of 190,000 active; diaphorase resazurin-to-resorufin fluorescence, NADH, 16 min; bacterial (C. kluyveri) enzyme, not human; inhibition, % at 20 µM;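 active = primary screen inhibition at 20 µM above a set limit, cut at about 50% in these data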;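 also: plate controls were DMSO with full reaction for no effect and wells lacking NADH for full effect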
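material = Clostridium kluyveri diaphorase enzyme | amount = 0.14 U/mL diaphorase, enzyme working solution | schedule = incubation 16 min, room temperature | detection = fluorescence of resorufin formed from resazurin, Ex 544/Em 590 nm | benchmarks = positive control minus NADH, DMSO neutral control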
KCC2 mod = modulators of human KCC2 chloride dependent transport; Q9H2X9; KCC2 cells, thallium flux FluoZin-2 fluorescence; B-score of Tl+ flux slope (higher = more flux/activation; lower = inhibition) at 10 µM; 2.2% of 190,000 active; AID 1456;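 active = thallium flux slope and its plate-corrected score both differing from the plate sample mean at a set confidence after two filtering rounds, in either direction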;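 also: slope of fluorescence scaled to starting intensity during 10 to 20 s after thallium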
WT yeast gro inh = growth inhibition of WT yeast, mitochondrial fusion screen; mitochondrial fusion phenotypic screen, WT strain; inhibition, % at 10 µM; 2.1% of 190,000 active; in the data active = inhibition above about 58%; tested in S. cerevisiae
Diaphorase act = counter-screen for diaphorase-based assays: diaphorase activators and chemical reducers; activation factor at 20 µM; 0.005% of 190,000 active; Diaphorase/resazurin coupled assay, resorufin fluorescence, 16 min; stronger effect = higher value; 1 = vehicle wells, 0 = NADH-free wells;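 active = diaphorase activity raised at least twofold by the compound at 20 µM; inactive = activation factor below 2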
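Material: purified diaphorase enzyme from Clostridium kluyveri; Also added: 0.114 mM NADH and 0.1 mM resazurin, final amounts; Doses: single compound dose of 20 µM, 1% DMSO final; Times: 16 min enzyme reaction, ambient temperature; Detection: resorufin fluorescence, excitation 544 nm, emission 590 nm; Measure: increased resorufin signal from activators or reducing compounds.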
ROMK mod = human ROMK K+ channel modulation, primary screen; Tet-inducible ROMK, thallium flux fluorescence; actives lie on both sides; B-score at 10 µM; 2% of 130,000 active; AID 1918;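 active = signal ratio slope over the read window, or its plate-corrected B-score, at least 3 SD from the plate mean, either direction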;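 also: B-score of the F/F0 ratio slope over 7 to 12 s after thallium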
L major 1uM = L. major promastigote growth inhibition, 1 uM repeat; inhibition, % at 1 µM; shares compounds with Lmaj promast; resazurin fluorescence, 48 h; 13% of 1,100 active;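 active = inhibition above about 50% in both repeat tests, limit read from the data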
Active calls of the source: *. Compounds with a hit are over-represented: about 12% of the library has one in this group of screens.

How did COc1ccccc1NC(=S)N(Cc1ccco1)Cc1cc2cccc(C)c2[nH]c1=O do in these assays?
Lmaj promast: 100*; Diaphorase inh: 17; KCC2 mod: -0.63; WT yeast gro inh: 1; Diaphorase act: 0.8; ROMK mod: -0.93; L major 1uM: 18

How did Cc1ccccc1N(C(=O)c1cccs1)c1nc2ccccc2s1 do in these assays?
Lmaj promast: 99*; Diaphorase inh: 17; KCC2 mod: -0.28; WT yeast gro inh: 2; Diaphorase act: 0.8; ROMK mod: 1.6; L major 1uM: inconclusive

What do the screens show for `CC(C)c1nccn1S(=O)(=O)c1cccc([N+](=O)[O-])c1`?
Lmaj promast: 52*; Diaphorase inh: 6; KCC2 mod: 1.3; WT yeast gro inh: -25; Diaphorase act: 0.9; ROMK mod: 0.0011; L major 1uM: -15

What do the screens show for `c1ccc2c(c1)nc(N1CCOCC1)c1c3ccccc3[nH]c21`?
Lmaj promast: 53*; Diaphorase inh: 7; KCC2 mod: 0.94; WT yeast gro inh: -14; Diaphorase act: 0.9; ROMK mod: 0.057; L major 1uM: 11

Results for O=C(NC(NC(=S)Nc1c(Cl)cc(Cl)cc1Cl)C(Cl)(Cl)Cl)OCc1ccccc1 (centres undefined) ?
Lmaj promast: 33; Diaphorase inh: 11; KCC2 mod: -0.14; WT yeast gro inh: 7; Diaphorase act: 0.9

Results for CC1=C(C(=O)Nc2cc(-c3cccc(F)c3)[nH]n2)C2(CCCCC2)OC1=O ?
Lmaj promast: 100*; Diaphorase inh: 13; KCC2 mod: 0.3; WT yeast gro inh: -1; Diaphorase act: 0.9; L major 1uM: 89*

Results for CC1(C)CC2(CC(c3ccccc3F)c3cc(Cl)c(O)cc3O2)NC(=S)N1 (centres undefined) ?
Lmaj promast: 83*; Diaphorase inh: 14; KCC2 mod: -0.17; WT yeast gro inh: 28; Diaphorase act: 0.9; ROMK mod: 0.88; L major 1uM: -14

Results for N#CC(c1cccc(Cl)c1)c1ccc2c(C(F)(F)F)cc(C(F)(F)F)nc2n1 (centres undefined) ?
Lmaj promast: 100*; Diaphorase inh: 17; KCC2 mod: 29*; WT yeast gro inh: 81*; Diaphorase act: 0.8; ROMK mod: 3.2*; L major 1uM: 60*

What do the screens show for `CC(=O)NCC(=O)N(C)C(C(=O)Nc1ccc(C(C)C)cc1)c1ccccc1` (centres undefined)?
Lmaj promast: 23; Diaphorase inh: 8; WT yeast gro inh: 6; Diaphorase act: 0.9; ROMK mod: 0.017

What do the screens show for `CC(=O)C1=NN(c2ccccc2)C(c2cccs2)N1c1ccc(N(C)C)cc1` (centres undefined)?
Lmaj promast: 96*; Diaphorase inh: 13; KCC2 mod: -0.39; Diaphorase act: 0.9; L major 1uM: -8

What do the screens show for `Cc1nnsc1C(=O)NC(C)c1ccccc1` (centres undefined)?
Lmaj promast: -9; Diaphorase inh: 5; KCC2 mod: 0.17; WT yeast gro inh: 2; Diaphorase act: 0.9; ROMK mod: 0.82

How did C1=Nc2ccccc2CN1c1ccccc1 do in these assays?
Lmaj promast: 85*; Diaphorase inh: -6; KCC2 mod: -0.8; WT yeast gro inh: 2; Diaphorase act: 1.1; ROMK mod: 0.41; L major 1uM: -8

What do the screens show for `N#C/C(C(=O)N1CCCCC1)=C1/N=C(N)c2ccccc21`?
Lmaj promast: 61*; Diaphorase inh: 7; KCC2 mod: 0.0093; WT yeast gro inh: -3; Diaphorase act: 0.9; ROMK mod: 0.22; L major 1uM: -5

Results for NC(=O)c1c(NC(=O)c2ccccc2)sc2c1CCc1ccccc1-2 ?
Lmaj promast: 7; Diaphorase inh: 13; WT yeast gro inh: 8; Diaphorase act: 0.9; ROMK mod: 1.6

How did COc1ccc(OC)c(-c2c(C#N)c(N)nc3c2c(=O)nc2sccn23)c1 do in these assays?
Lmaj promast: 1; Diaphorase inh: 6; KCC2 mod: 0.93; WT yeast gro inh: 2; Diaphorase act: 0.9; ROMK mod: 0.5

How did COC(=O)N/N=C(\C)c1ccc(Br)cc1 do in these assays?
Lmaj promast: -8; Diaphorase inh: 13; WT yeast gro inh: -7; Diaphorase act: 0.9

How did CCC(=O)Nc1nc2ccccc2n1Cc1ccccc1Cl do in these assays?
KCC2 mod: 2.2

What do the screens show for `N#CCC(=O)Nc1ncn(Cc2ccccc2Cl)n1`?
Lmaj promast: -5; Diaphorase inh: 11; KCC2 mod: -1.2; WT yeast gro inh: -6; Diaphorase act: 0.9; ROMK mod: -0.033

How did CC(C)CCNC(=O)c1csc2c1CCCCC2 do in these assays?
Lmaj promast: 13; Diaphorase inh: 6; KCC2 mod: 0.15; WT yeast gro inh: 13; Diaphorase act: 0.9; ROMK mod: -0.58

What do the screens show for `Cc1ccc(-c2cc(-c3n[nH]c(=S)o3)c3ccccc3n2)cc1`?
Lmaj promast: 56*; Diaphorase inh: 24; KCC2 mod: 17*; WT yeast gro inh: 28; Diaphorase act: 0.8; ROMK mod: -0.052; L major 1uM: -10

How did O=C(Cn1cnc2c(nnn2-c2cccc(Cl)c2)c1=O)NCc1ccccc1 do in these assays?
Lmaj promast: -8; Diaphorase inh: 5; KCC2 mod: 0.61; WT yeast gro inh: -7; Diaphorase act: 0.9

What do the screens show for `CC(=O)c1cccc(S(=O)(=O)N2CCN(c3nc4cc(C)cc(C)c4cc3C#N)CC2)c1`?
Lmaj promast: 50*; Diaphorase inh: 18; KCC2 mod: 0.46; WT yeast gro inh: 6; Diaphorase act: 0.8; L major 1uM: -14

How did Cc1ccsc1/C=N\NC(=O)Cn1nnc2ccccc21 do in these assays?
Lmaj promast: -7; Diaphorase inh: 8; KCC2 mod: -0.56; WT yeast gro inh: -4; Diaphorase act: 0.9

How did O=C(CCCc1ccccc1)Nc1ccc(S(=O)(=O)N2CCOCC2)cc1 do in these assays?
KCC2 mod: -2.2; ROMK mod: -0.023

What do the screens show for `O=C(COC(=O)CCc1ccc(S(=O)(=O)N2CCOCC2)cc1)NCc1ccc(Cl)cc1`?
Lmaj promast: 4; Diaphorase inh: 8; KCC2 mod: -1.2; WT yeast gro inh: -14; Diaphorase act: 0.9; ROMK mod: 0.6

How did CCN(CC)S(=O)(=O)c1ccc(/C=C/C(=O)OCC(=O)N(C(C)C)C(C)C)cc1 do in these assays?
Lmaj promast: 1; Diaphorase inh: 8; KCC2 mod: 0.0016; WT yeast gro inh: -3; Diaphorase act: 0.9; ROMK mod: -0.4
